Measurements: ChEMBL document CHEMBL1122229, “alpha-adrenoreceptor reagents. 1. Synthesis of some 1,4-benzodioxans as selective presynaptic alpha 2-adrenoreceptor antagonists and potential antidepressants” (J Med Chem, 1983)
Active and inactive are the calls of the source. No cut-off for these calls is given here.

What was measured:
[1] = target: T1, Adrenergic receptor alpha-1 (Rattus norvegicus) (UniProt P15823+P23944+P43140); assay: In vitro postsynaptic antagonist potency at alpha-1 adrenergic receptor in rat anococcygeus relative to compound 5 (RX781094); IA means compound is inactive.; format: functional
[2] = target: T2, Adrenergic receptor alpha-2 (Rattus norvegicus) (UniProt P22086+P19328+P22909); assay: In vitro presynaptic agonist potency at alpha-2 adrenergic receptor in rat or mouse vas deferens relative to clonidine; format: functional, tissue-based
In short: (§1)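 Field-stimulated rat or mouse vas deferens under 0.5 g tension, at 0.1 Hz with 3-ms pulses, 30 °C, gassed with 95% O2/5% CO2. Contractions were recorded isometrically. Standard dose-response curves were run before and after each analogue curve. Potency was expressed relative to the standard in the same experiment.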

[3] = target: T1, Adrenergic receptor alpha-1 (Rattus norvegicus); assay: In vitro postsynaptic agonist potency at alpha-1 adrenergic receptor in rat anococcygeus muscle relative to phenylephrine; IA means inactive.; format: functional, tissue-based
In short: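 Rat anococcygeus muscle (male Sprague–Dawley rats, 200–250 g) suspended at 0.5 g initial tension in a 50-mL organ bath. […] Standard dose-response curves were run before and after the analogue's curve.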

[4] = test system: Alpha-2 adrenergic receptor (Rattus norvegicus); assay: In vitro presynaptic agonist potency at alpha-2 adrenergic receptor in rat or mouse vas deferens relative to clonidine; IA means inactive
[5] = target: T2, Adrenergic receptor alpha-2 (Rattus norvegicus); assay: In vitro presynaptic agonist potency at alpha-2 adrenergic receptor in rat or mouse vas deferens relative to clonidine; IA means inactive; format: functional, tissue-based
In short: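 Field-stimulated rat or mouse vas deferens (Krebs, 30 °C, 95% O2/5% CO2, 3-ms pulses at 0.1 Hz) with isometric twitch recording. […] Standard dose-response curves were run before and after the analogue's curve.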

[6] = target: T1, Adrenergic receptor alpha-1 (Rattus norvegicus); assay: In vitro postsynaptic antagonist potency at alpha-1 adrenergic receptor in rat anococcygeus. Taken as standard; format: functional
[7] = In vitro antagonism at Alpha-2 adrenergic receptor in rat or mouse vas deferens relative to RX781094.; format: functional
In short: (§2)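 Prostatic half of vas deferens from male Sprague–Dawley rats (200–250 g; Krebs, 30 °C, 95% O2/5% CO2, 0.1 Hz, 3-ms, 40 V) or from mice (magnesium-free Krebs, 100–140 V). Tension 0.5 g; isometric twitch recording. […] The concentration giving 50% reversal of the inhibition was compared with standard 5 in the same tissue.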

[8] = target: T1, Adrenergic receptor alpha-1 (Rattus norvegicus); assay: In vitro postsynaptic agonist potency at alpha-1 adrenergic receptor in rat anococcygeus muscle relative to phenylephrine; format: functional, tissue-based
[9] = target: T3, Adenosine receptor A2b (Rattus norvegicus) (UniProt P29276); assay: In vitro presynaptic agonist potency at Alpha-2 adrenergic receptor in rat or mouse vas deferens relative to clonidine; format: functional, tissue-based; in short: as §1
T3 sequence (whole entry): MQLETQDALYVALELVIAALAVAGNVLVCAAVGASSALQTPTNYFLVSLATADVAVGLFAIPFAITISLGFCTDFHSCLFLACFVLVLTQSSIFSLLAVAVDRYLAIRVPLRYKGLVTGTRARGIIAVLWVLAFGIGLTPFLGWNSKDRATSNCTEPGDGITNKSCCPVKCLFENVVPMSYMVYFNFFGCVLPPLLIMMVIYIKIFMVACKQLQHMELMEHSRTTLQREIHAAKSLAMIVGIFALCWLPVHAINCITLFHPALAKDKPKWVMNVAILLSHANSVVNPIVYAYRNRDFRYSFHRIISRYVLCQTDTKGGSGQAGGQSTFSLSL

[10] = target: T1, Adrenergic receptor alpha-1 (Rattus norvegicus); assay: In vitro postsynaptic antagonist potency at alpha-1 adrenergic receptor in rat anococcygeus relative to compound 5 (RX781094); AG means compound is agonist.; format: functional; conditions: filed as agonist
[11] = Selectivity ratio of presynaptic antagonist potency to postsynaptic antagonist potency; format: functional
In short: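 Selectivity ratio is the antilog of the difference between pA2 values at presynaptic α2- and postsynaptic α1-adrenoreceptors. pA2 values were derived by the Arunlakshana–Schild method, each a mean ± SEM of at least six experiments.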

[12] = Ratio of pA2 value against alpha2 to alpha-1 adrenoceptor
In short: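 α2/α1 selectivity was taken as the antilog of the difference between the pA2 values at α2- and α1-adrenoreceptors.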

[13] = target: T4, Adrenergic receptor alpha-2 (Rattus norvegicus, UniProt P22086+P19328+P22909); assay: Alpha-2 adrenergic receptor pA2 value against clonidine in vitro experiment in rat vas deferens; format: tissue-based
T4 sequence (P22086 whole entry): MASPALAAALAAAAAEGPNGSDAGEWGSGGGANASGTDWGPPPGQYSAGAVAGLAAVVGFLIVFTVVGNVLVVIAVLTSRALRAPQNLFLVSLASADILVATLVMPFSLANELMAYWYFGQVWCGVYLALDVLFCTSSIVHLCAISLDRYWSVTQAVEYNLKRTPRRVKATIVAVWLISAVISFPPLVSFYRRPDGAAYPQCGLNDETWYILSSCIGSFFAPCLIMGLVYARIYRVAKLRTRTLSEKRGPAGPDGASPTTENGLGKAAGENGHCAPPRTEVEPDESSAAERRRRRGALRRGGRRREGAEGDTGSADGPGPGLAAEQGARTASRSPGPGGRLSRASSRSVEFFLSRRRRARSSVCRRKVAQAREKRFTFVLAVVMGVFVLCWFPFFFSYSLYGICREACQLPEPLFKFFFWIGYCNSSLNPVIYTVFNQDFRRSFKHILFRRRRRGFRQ
T4 sequence (P19328 whole entry): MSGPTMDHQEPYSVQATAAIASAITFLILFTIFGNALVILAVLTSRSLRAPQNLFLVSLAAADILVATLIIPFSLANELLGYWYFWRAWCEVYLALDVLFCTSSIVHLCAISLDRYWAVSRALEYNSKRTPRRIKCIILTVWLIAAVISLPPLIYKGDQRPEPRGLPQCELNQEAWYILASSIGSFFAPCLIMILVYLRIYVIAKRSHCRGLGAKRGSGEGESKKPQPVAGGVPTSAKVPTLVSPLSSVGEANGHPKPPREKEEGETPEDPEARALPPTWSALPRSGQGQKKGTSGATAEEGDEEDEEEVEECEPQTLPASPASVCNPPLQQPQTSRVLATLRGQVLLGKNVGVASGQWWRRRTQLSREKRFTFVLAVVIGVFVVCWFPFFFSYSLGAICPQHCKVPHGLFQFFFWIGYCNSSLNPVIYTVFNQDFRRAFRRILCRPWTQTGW
T4 sequence (P22909 whole entry): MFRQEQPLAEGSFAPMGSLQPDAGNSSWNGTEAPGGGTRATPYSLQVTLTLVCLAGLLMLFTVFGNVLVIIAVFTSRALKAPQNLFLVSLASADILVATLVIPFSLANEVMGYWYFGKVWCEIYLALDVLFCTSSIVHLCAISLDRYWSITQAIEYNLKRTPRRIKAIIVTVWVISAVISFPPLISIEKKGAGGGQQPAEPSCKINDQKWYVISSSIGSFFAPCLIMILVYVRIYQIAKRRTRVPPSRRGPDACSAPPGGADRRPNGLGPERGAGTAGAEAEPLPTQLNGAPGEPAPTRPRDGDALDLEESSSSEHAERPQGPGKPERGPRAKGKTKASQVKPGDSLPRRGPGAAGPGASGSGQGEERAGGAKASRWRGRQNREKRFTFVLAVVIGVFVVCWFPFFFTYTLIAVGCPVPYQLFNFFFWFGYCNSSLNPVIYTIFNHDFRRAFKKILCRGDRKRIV
In short: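 pA2 was obtained by Arunlakshana–Schild analysis at postsynaptic α1 (anococcygeus) or presynaptic α2 (vas deferens) sites. Values are mean ± SEM of at least six experiments.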

[14] = target: T2, Adrenergic receptor alpha-2 (Rattus norvegicus); assay: In vitro presynaptic antagonist potency at alpha-2 adrenergic receptor in rat or mouse vas deferens relative to compound 5 (RX781094); format: functional, tissue-based
In short: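 Prostatic halves of rat vas deferens (male Sprague–Dawley rats, 200–250 g; Krebs, 30 °C, 95% O2/5% CO2; 3-ms, 40 V, 0.1 Hz field pulses) or mouse vas deferens (Mg-free Krebs, 30 °C; 3-ms pulses, 0.1 Hz, 100–140 V) were used, with isometric twitch recording. […] The concentration giving 50% reversal was compared with the RX781094 standard in the same tissue.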

[15] = target: T5, Adrenergic receptor alpha-1 (Rattus norvegicus, UniProt P15823+P23944+P43140); assay: alpha-1 adrenergic receptor pA2 value against norepinephrine in vitro experiment in rat anococcygeus
T5 sequence (P15823 whole entry): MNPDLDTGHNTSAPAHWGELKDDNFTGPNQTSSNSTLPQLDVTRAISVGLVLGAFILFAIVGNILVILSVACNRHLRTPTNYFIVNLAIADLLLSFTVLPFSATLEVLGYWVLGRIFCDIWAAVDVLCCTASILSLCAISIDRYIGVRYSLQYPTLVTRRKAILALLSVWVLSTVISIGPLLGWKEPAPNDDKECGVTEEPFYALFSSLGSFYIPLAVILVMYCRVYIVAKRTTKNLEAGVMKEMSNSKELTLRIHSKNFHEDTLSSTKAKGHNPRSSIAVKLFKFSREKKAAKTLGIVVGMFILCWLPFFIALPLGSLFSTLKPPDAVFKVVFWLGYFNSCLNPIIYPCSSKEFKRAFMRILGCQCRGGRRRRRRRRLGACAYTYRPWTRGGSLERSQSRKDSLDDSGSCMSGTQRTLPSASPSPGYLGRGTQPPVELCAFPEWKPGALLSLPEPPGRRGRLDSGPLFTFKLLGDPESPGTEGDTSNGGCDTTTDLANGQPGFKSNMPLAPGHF
T5 sequence (P23944 whole entry): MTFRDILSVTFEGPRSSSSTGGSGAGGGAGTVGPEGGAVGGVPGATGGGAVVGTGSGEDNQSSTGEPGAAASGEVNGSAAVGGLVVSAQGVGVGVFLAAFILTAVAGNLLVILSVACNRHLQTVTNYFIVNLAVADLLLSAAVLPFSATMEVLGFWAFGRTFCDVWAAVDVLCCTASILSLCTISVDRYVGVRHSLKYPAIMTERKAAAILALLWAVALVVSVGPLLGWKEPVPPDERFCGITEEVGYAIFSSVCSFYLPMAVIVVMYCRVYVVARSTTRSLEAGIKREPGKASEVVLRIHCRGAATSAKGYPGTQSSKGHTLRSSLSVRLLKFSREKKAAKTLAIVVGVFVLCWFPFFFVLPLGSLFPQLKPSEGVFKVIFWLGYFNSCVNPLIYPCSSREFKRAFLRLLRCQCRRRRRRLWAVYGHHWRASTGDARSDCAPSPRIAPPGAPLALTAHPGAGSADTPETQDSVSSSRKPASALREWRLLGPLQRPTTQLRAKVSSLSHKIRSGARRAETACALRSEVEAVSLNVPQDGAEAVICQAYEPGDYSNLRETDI
T5 sequence (P43140 whole entry): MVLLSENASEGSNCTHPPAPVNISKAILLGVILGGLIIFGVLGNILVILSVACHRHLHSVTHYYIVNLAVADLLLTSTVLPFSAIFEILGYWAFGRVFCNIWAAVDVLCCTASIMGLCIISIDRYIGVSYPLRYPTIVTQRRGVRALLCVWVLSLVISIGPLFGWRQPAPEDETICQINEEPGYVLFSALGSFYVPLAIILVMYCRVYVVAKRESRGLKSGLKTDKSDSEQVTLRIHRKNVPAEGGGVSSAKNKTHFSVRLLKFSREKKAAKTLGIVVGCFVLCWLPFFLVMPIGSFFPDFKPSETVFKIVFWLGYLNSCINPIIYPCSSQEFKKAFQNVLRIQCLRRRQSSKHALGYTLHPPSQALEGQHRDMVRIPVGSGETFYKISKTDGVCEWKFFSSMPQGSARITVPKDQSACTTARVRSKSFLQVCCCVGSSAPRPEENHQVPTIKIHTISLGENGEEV

[16] = target: T1, Adrenergic receptor alpha-1 (Rattus norvegicus); assay: In vitro postsynaptic antagonist potency at alpha-1 adrenergic receptor in rat anococcygeus relative to compound 5 (RX781094); format: functional
[17] = target: Adrenergic receptor alpha-2 (Homo sapiens) (UniProt P08913+P18825+P18089); assay: In vitro presynaptic antagonist potency at Alpha-2 adrenergic receptor in rat or mouse vas deferens relative to compound 5 (RX781094); format: functional, tissue-based; in short: as §2
[18] = target: T1, Adrenergic receptor alpha-1 (Rattus norvegicus); assay: Ratio of presynaptic antagonist potency to postsynaptic antagonist potency; format: functional
[19] = test system: Alpha-2 adrenergic receptor (Rattus norvegicus); assay: In vitro presynaptic agonist potency at alpha-2 adrenergic receptor in rat or mouse vas deferens relative to clonidine; Inactive

Nc1noc(C2COc3ccccc3O2)n1 (centres undefined)
Antagonist potency [1]: inactive | Agonist potency [2]: 0.0001 | Agonist potency [3]: inactive | Antagonist potency [4]: inactive

c1ccc2c(c1)OCC(C1=NCCN1)O2 (centres undefined)
Agonist potency [5]: inactive | Agonist potency [3]: inactive | Antagonist potency [6]: 1

Cc1cccc2c1OCC(C1=NCCN1)O2 (centres undefined)
Antagonist potency [7]: 0.13 | Agonist potency [8]: 1 | Agonist potency [9]: 0.1 | Antagonist potency [10]: Agonist

CCn1ccnc1CC1COc2ccccc2O1 (centres undefined) [IMILOXAN]
Selectivity [11]: 0.53 | Selectivity [12]: 135 | pA2 [13]: 6.98 | Agonist potency [5]: inactive | Agonist potency [3]: inactive | Antagonist potency [14]: 0.02 | pA2 [15]: 4.85 | Antagonist potency [16]: 0.036

COc1cc2c(cc1OC)OC(C1=NCCN1)CO2 (centres undefined)
Agonist potency [3]: inactive | Antagonist potency [17]: 0.015 | Selectivity [18]: 0.3 | Agonist potency [19]: inactive | Antagonist potency [16]: 0.05
